# From PubChem
# Cneo AK release – causes C. neoformans cell lysis. adenylate kinase release luminescence, 4 h; normalised: neutral wells 0, clomiphene wells 100. lysis activity, % at 15 µM. 360,000 compounds, 0.2% hits. AID 651654;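 active = mean lysis activity across replicates of at least 80%, whatever share of replicates individually reach that level; inactive = mean lysis activity below 80%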
#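 Assay system: Cryptococcus neoformans yeast cells / Dosing: single-point compound dose / Timing: 4 h at 37 °C static, read 1 h later / Measured by: luminescence of released adenylate kinase using an AK detection reagent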
# E-sel inducer – induces E-selectin expression in human endothelial cells; HUVEC E-selectin immunofluorescence imaging; normalized: neutral wells 0, TNF-alpha wells 100; activation, % at 7.58 µM; P16581; AID 686992; 260,000 compounds, 0.37% hits;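 active = mean E-selectin-positive cell signal at least 10% of the positive control, reached in at least 60% of replicates, without over 20% cell loss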
# Target sequence (P16581 whole entry, looked up): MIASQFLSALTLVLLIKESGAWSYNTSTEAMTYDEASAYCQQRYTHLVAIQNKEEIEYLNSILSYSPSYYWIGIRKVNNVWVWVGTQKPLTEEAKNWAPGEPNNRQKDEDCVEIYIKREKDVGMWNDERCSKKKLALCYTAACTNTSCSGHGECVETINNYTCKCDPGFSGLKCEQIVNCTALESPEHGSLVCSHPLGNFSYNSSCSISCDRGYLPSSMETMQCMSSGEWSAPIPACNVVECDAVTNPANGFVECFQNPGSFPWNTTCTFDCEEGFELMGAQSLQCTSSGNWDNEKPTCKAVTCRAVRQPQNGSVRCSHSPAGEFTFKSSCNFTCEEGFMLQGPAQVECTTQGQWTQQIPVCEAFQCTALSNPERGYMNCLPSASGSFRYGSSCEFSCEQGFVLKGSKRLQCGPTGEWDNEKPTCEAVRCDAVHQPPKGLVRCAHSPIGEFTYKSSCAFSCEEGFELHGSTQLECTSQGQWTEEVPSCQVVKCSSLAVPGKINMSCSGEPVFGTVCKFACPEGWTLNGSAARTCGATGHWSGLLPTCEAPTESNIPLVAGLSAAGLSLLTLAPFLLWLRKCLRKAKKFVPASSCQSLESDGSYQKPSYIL
#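 Assay system: HUVEC, human umbilical vein endothelial cells / Amount: 3,000 HUVEC/well / Controls: TNF-alpha positive control, DMSO neutral control / Compound dosing: single concentration / Medium: EGM-2 over gelatin coat / Evaluation: percent E-selectin-positive cells / Signal: immunofluorescence imaging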
# rRNA inh HTS – selective bacterial rRNA inhibition in E. coli. E. coli WT GFP vs humanized-ribosome RFP mutants, fluorescence, 24 h; active compounds read low; DMSO median 0, no signal -100. GFP signal change (wild-type ribosome), % (test concentration not listed). 350,000 compounds, 1.6% hits. AID 720706;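 active = significant combined selectivity score with lowered wild-type GFP, culture density cut under 30%, mutant RFP and density less affected; inactive = any of these conditions unmet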
# DENV2 CPE rescue – DENV2-induced cell death inhibition. AID 651640. DENV2-infected cells, cytopathic effect rescue, plate reader. CPE inhibition, % at 9.99 µM. 350,000 compounds, 1.7% hits; in the data active = CPE inhibition above about 20%, passing the limit was not always enough; tested in BHK-21 cells
# miR-122 sensor – inhibitors of miR-122 in Huh7 cells | AID 602342 | Huh7 miR-122 Renilla luciferase sensor, 48 h; neutral wells = 0, positive control = 100 | 340,000 compounds, 0.3% hits | activation (reporter increase), % at 12.5 µM;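 active = mean replicate activation score at least 90 and every replicate individually at or above 90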;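 also: higher luciferase means less miR-122 activity so hits act as miR-122 inhibitors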
# Hits are given with their value; . = inactive; ? = inconclusive; / = no result given; [ ] = remark or other dose. Most compounds without a hit are left out; they make up all but 3.1% or so of the library.
SMILES,Cneo AK release,E-sel inducer,rRNA inh HTS,DENV2 CPE rescue,miR-122 sensor
CN(Cc1c(C(=O)N/N=C/c2ccccc2)nnn1-c1nonc1N)c1ccccc1,.,/,-27,.,.
C[C@H]1CN(C)C(=O)c2cc(NS(C)(=O)=O)ccc2O[C@H]1CN(C)C,/,/,.,/,/
Cc1noc(C)c1S(=O)(=O)Nc1ccc2c(c1)CC(=O)N([C@H](C)CO)C[C@@H](C)[C@@H](CN(C)C(=O)NC(C)C)O2,.,.,.,45.7,.
CC1Cc2ccccc2N1C(=O)COC(=O)c1cc(Br)ccc1O (centres undefined),/,.,.,.,.
Cc1ccccc1NC(=O)Nc1ccc2c(c1)C(=O)N(C)[C@H]1CC[C@@H](CC(=O)NCC3CC3)O[C@H]1CO2,.,.,.,.,218[16.7 µM]
O=C(C[C@@H]1CC[C@H]2[C@@H](COC[C@H](O)CN2C(=O)c2ccncc2)O1)NC1Cc2ccccc2C1,.,.,.,30,.
CN(C)C(=O)[C@@H]1[C@@H](CO)[C@@H]2Cn3c(ccc(-c4ccccc4F)c3=O)[C@H]1N2C,.,.,.,.,.
CC(C)Cc1csc(NC(=O)c2ccc(Br)cc2)c1C(=O)O,.,/,-26.4,.,.
O=C(C[C@H]1C[C@H]2c3cc(NC(=O)Nc4ccccc4)ccc3O[C@H]2[C@@H](CO)O1)NCc1ccncc1,.,.,.,.,.
C/C(=N\N=C1\NC(=O)C(Cc2ccccc2)S1)c1ccccc1 (centres undefined),/,.,-52,.,/
Fc1ccc(CSc2nc3ccccc3[nH]2)cc1,.,/,/,/,.
C[C@H](CO)N1C[C@H](C)[C@H](CN(C)S(=O)(=O)c2ccc(Oc3ccccc3)cc2)OCc2cn(nn2)CCCC1=O,.,.,.,22,.
C[C@@H]1CN([C@H](C)CO)C(=O)c2cc(-c3cccc(C(=O)N(C)C)c3)cnc2O[C@H]1CN(C)S(=O)(=O)c1cccc(F)c1,.,.,.,.,.
Cc1noc(C)c1S(=O)(=O)N(C)C[C@H]1Oc2ccc(NC(=O)Cc3ccccc3)cc2CC(=O)N([C@H](C)CO)C[C@@H]1C,.,.,.,.,.
COc1ccc(NC(=O)Nc2ccc3c(c2)C(=O)N([C@H](C)CO)C[C@@H](C)[C@@H](CN(C)C(=O)Nc2ccc(OC)cc2)OCCCC[C@@H](C)O3)cc1,/,.,.,48,/
Cc1ccc(-c2cc(=O)c3ccccc3[nH]2)cc1,.,.,.,/,.
CO[C@@H]1CN(C)C(=O)c2ccc(NC(=O)C3CCCC3)cc2OC[C@H](C)N(C)C[C@H]1C,.,.,.,.,.
Cc1ccc(Nc2c(-c3ccco3)nc3ccccn23)cc1,.,.,.,75,.
Cc1ccc(-n2ncc3c(=O)[nH]c(SCC(=O)N4CCCC4)nc32)cc1C,.,.,.,63,.
COc1ccccc1OCC(=O)Nc1ccc(S(=O)(=O)Nc2cc(C)on2)cc1,.,/,.,.,.
Cc1cccc(-c2ccc([C@@H]3[C@H]4CN(S(=O)(=O)c5cccc(C)c5)CCCCN4[C@H]3CO)cc2)c1,.,.,.,.,.
C[C@@H]1CN([C@@H](C)CO)C(=O)c2cccc(NS(=O)(=O)c3cn(C)cn3)c2O[C@H]1CN(C)CC1CCCCC1,.,.,.,33,.
O=C(CSc1nnnn1-c1ccccc1)CSc1nnnn1-c1ccccc1,.,/,-28,.,.
COc1cccc(-c2ncc3ccccc3c2COC(=O)c2ccc(C(C)(C)C)cc2)c1,.,.,.,.,.
O=C(C[C@H]1CC[C@@H](NS(=O)(=O)c2ccccc2)[C@@H](CO)O1)NCc1ccccc1F,.,.,.,/,/
SMILES,Cneo AK release,E-sel inducer,rRNA inh HTS,DENV2 CPE rescue,miR-122 sensor
CCOC(=O)c1c(NC(C)=O)sc(/C(C)=N/Nc2ccc(C(=O)O)cc2)c1C,.,.,-17,.,.
Cc1cccnc1NC(=O)c1ccc(S(=O)(=O)N2CCCCC2)cc1,/,.,.,.,/
O=C(C[C@@H]1C=C[C@@H](NC(=O)Cc2cccnc2)[C@H](CO)O1)Nc1ccc(-c2ccccc2)cc1,/,.,.,.,/
C[C@H]1CCCCO[C@H](CN(C)Cc2ccncc2)[C@@H](C)CN([C@@H](C)CO)C(=O)c2cc(N(C)C)ccc2O1,.,.,.,.,.
COc1ccc(CC(=O)Nc2ccc(S(=O)(=O)Nc3cc(C)nc(C)n3)cc2)cc1OC,.,.,.,30,.
CN1c2ccc(Br)cc2[C@@H]2[C@@H](CCN2C(=O)Cc2cccnc2)[C@@H]1CO,90,.,.,.,.
Cc1cc(C)cc(NS(=O)(=O)c2ccc3oc(=O)ccc3c2)c1,/,/,/,/,105.1
CCNC(=O)C[C@@H]1CC[C@H]2[C@@H](COC[C@@H](O)CN2S(=O)(=O)c2ccccc2F)O1,95,.,.,23,.
C[C@H]1CN([C@@H](C)CO)S(=O)(=O)c2ccc(C#CC3CCCC3)cc2O[C@@H]1CN(C)C,.,.,.,.,.
CN(C)C(=O)[C@H]1[C@H](CO)[C@H]2Cn3c(ccc(-c4cncnc4)c3=O)[C@H]2N1Cc1ccccc1F,.,.,.,.,.
CN(C)CC#Cc1ccc([C@H]2[C@H](CO)N3CCCCN(C(=O)c4ccc5c(c4)OCO5)C[C@@H]23)cc1,.,.,.,?,.
CO[C@@H]1CN(C)C(=O)c2cc(NC(=O)NC3CCCCC3)ccc2OC[C@H](C)N(CCc2ccccc2)C[C@H]1C,.,.,.,.,/
C[C@@H]1CN([C@H](C)CO)C(=O)Cc2cc(NC(=O)CCC(F)(F)F)ccc2O[C@@H]1CN(C)C(=O)Nc1cccc2ccccc12,.,.,.,30.2,.
CC(C)=CCOc1c2ccoc2cc2oc(=O)ccc12,.,/,.,125.2,.
COc1cccc(C(=O)Oc2c(Br)cc(Br)cc2/C=N/NC(=O)c2cc(C)[nH]n2)c1,/,/,-20,.,/
COCC(=O)N1C[C@@H]2[C@H](c3ccccc31)[C@H](CO)N2Cc1ccc(OC)cc1,.,.,.,.,.
O=C(NC[C@@H]1[C@@H](c2ccccc2)[C@@H](CO)N1Cc1cccnc1)C1CCCCC1,/,.,.,.,/
CC(=O)Nc1cccc(/C(C)=N/NC(=O)c2cccc(S(=O)(=O)N3CCCC3)c2)c1,.,.,/,25,.
CN(C)CC#Cc1ccc([C@H]2[C@H](CO)N3CCCCN(C(=O)Nc4cc(F)ccc4F)C[C@@H]23)cc1,.,.,.,31.6,.
